Bioassay records from PubChem BioAssay.
Hits are enriched below; roughly 2.8% of the tested compounds scored in any of these assays.
EP2 antag: inhibitors of human EP2 prostaglandin E2 receptor; P43116; C6 glioma cells expressing human EP2, cAMP TR-FRET; cells stimulated with saturating PGE2; inhibition, % at 25 µM; 260,000 tested, 0.52% active; AID 1422;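 active = percent inhibition above 40 after rounding to a whole number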;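 also: rat C6 glioma host cells with rolipram phosphodiesterase inhibitor present; the protocol text gives 20 µM as final concentration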
NPY-Y1 antag: NPY-Y1 (human) receptor antagonism; AID 1040; P25929; 200,000 tested, 1% active; HEK293-CNG Y1 cells, membrane potential fluorescence; NPY at EC95, then isoproterenol; inhibition, % at 3.6 µM;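 active = inhibition above the campaign mean inhibition of all tested compounds plus 3 SD, cut at about 20% in these data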;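 also: 0% = DMSO wells given NPY plus isoproterenol and 100% = isoproterenol alone without NPY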
Target sequence (P25929 whole entry, looked up): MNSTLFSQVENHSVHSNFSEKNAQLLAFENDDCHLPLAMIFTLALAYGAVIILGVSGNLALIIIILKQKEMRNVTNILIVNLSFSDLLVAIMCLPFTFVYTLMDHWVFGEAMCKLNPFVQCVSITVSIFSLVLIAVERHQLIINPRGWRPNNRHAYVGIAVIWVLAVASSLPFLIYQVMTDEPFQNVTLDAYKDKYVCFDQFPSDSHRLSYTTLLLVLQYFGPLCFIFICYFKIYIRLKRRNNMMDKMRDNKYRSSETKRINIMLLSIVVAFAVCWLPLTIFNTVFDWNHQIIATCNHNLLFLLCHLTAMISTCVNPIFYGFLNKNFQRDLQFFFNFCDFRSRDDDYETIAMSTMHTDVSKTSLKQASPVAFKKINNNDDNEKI
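Assay system: HEK293 Y1/CNG channel cell line; Doses: single compound dose of 3.6 µM, 0.4% DMSO; Timing: dye 3 h, compound 60 min room temperature, stimulation 45 min; Technique: Membrane-potential fluorescent dye readout; Measure: % inhibition of NPY effect.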
NPY Y2 blocker: NPY-Y2 (human) receptor antagonism. NPY-Y2 expressing cells, antagonist mode. inhibition, % at 2.7 µM. 140,000 tested, 0.99% active; in the data active = inhibition above about 17%;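 also: 0% = vehicle with agonist challenge and 100% = reference antagonist with challenge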
NPY-Y1 PAM-ag: human NPY-Y1 potentiation or agonism, primary screen; P25929; NPY-Y1 expressing cells, potentiator/agonist activation; activation, % at 3.6 µM; 220,000 tested, 0.37% active; AID 1304; in the data active = activation above about 33%, passing the limit was not always enough;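 also: cells stimulated with NPY at EC10 then isoproterenol at EC100; 0% = low agonist plus stimulus and 100% = saturating agonist plus stimulus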
NPY-Y2 PAM-ag: potentiators or agonists of human neuropeptide Y receptor Y2 | AID 1359 | P49146 | cells expressing NPY-Y2, potentiator/agonist read-out | 220,000 tested, 0.45% active | activation, % at 3.6 µM; in the data active = activation above about 27%;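 also: cells stimulated with NPY near EC25 plus isoproterenol at EC100; 0% = vehicle plus submaximal agonist and 100% = vehicle plus saturating agonist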
EP2 mod: EP2 receptor (human) modulation; P43116; EP2-expressing cells, cAMP HTRF FRET, PGE2 co-stimulation; induction, % at 25 µM; 260,000 tested, 0.83% active; AID 940;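 active = compounds whose cAMP rise, as percent of the full-agonist control response, exceeds 60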;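 also: rat C6 glioma line stably carrying human EP2 under a CMV promoter; the protocol text gives 20 µM as final concentration; 100% = response of wells given 1 µM PGE2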
Starred values were filed as active, the others as inactive; ! = not confirmed by another sample.

What do the screens show for `CCC(c1nnnn1C(C)(C)C)N(Cc1cc2cc(C)ccc2[nH]c1=O)C1CCCCC1` (stereo not drawn)?
EP2 antag: 17; EP2 mod: 75*

Results for Cn1c(SCCO)nnc1C1CCNCC1 ?
EP2 antag: 9; EP2 mod: -14

What do the screens show for `CC(C(=O)N1CCC2(CC1)NC(=O)c1ccccc1O2)c1n[nH]c(=O)c2ccccc12` (stereo not drawn)?
EP2 antag: 12; EP2 mod: -32

What do the screens show for `COc1ccc(C(O)CN2CCC(O)(c3cccc(C)c3)CC2)cc1` (stereo not drawn)?
EP2 antag: 7; EP2 mod: -49

What do the screens show for `O=C(NC1=C(Nc2ccc(Cl)cc2)C(=O)c2ccccc2C1=O)c1ccccc1`?
EP2 antag: 1; NPY-Y1 antag: 2; NPY Y2 blocker: -4; NPY-Y1 PAM-ag: -9; NPY-Y2 PAM-ag: 4; EP2 mod: 13

How did CC(=O)c1sc(NC(=O)C=C(C)C)nc1C do in these assays?
EP2 antag: 14; NPY-Y1 antag: -1; NPY Y2 blocker: 0; NPY-Y1 PAM-ag: 12; NPY-Y2 PAM-ag: 19; EP2 mod: 14

How did NS(=O)(=O)C1=C(Cl)CC2=NC(CCC(=O)O)=NS(=O)(O)=C2C1 do in these assays?
EP2 antag: 45*; EP2 mod: 11

Results for CCOc1ccc(C2CC(c3ccccc3C)n3ncnc3N2)cc1 (stereo not drawn) ?
EP2 antag: 9; NPY-Y1 antag: 21*; NPY Y2 blocker: 24*; NPY-Y1 PAM-ag: -13; NPY-Y2 PAM-ag: -12; EP2 mod: -1

Results for COc1ccc(N(CC(=O)N2CCN(c3ccc(F)cc3)CC2)S(C)(=O)=O)c(OC)c1 ?
EP2 antag: 10; EP2 mod: 0

What do the screens show for `C=CCn1c(=NC(=O)c2ccco2)sc2cc(C(=O)OCC)ccc21`?
EP2 antag: 41*; NPY-Y1 antag: 0; NPY Y2 blocker: 5; NPY-Y1 PAM-ag: -19; NPY-Y2 PAM-ag: -9; EP2 mod: 33

How did CN1CCN(Cc2cc3c(-c4cccc(F)c4)nn(-c4ccccc4)c3[nH]c2=O)CC1 do in these assays?
EP2 antag: 7; EP2 mod: -24

Results for CCOC(=O)c1c(C)n(C)c2ccc(OCC(O)CN3CCN(C)CC3)cc12 (stereo not drawn) ?
EP2 antag: 14; NPY-Y1 antag: -3; NPY Y2 blocker: 3; NPY-Y1 PAM-ag: -13; NPY-Y2 PAM-ag: 1; EP2 mod: 17

How did CCCCOC(=O)Cn1c(-c2ccccc2)nc2ccccc2c1=O do in these assays?
EP2 antag: 6; NPY-Y1 antag: 5; NPY Y2 blocker: 2; NPY-Y1 PAM-ag: -4; NPY-Y2 PAM-ag: 1; EP2 mod: 37

What do the screens show for `CC(=O)OCCCCCCCCCCC[N+]1(C)CCCCC1`?
EP2 antag: 6; NPY-Y1 antag: 1; NPY-Y1 PAM-ag: -3; NPY-Y2 PAM-ag: 5; EP2 mod: 2

Results for O=C(Nc1nc2ccccc2n1CCN1CCCCC1)c1ccco1 ?
EP2 antag: 9; NPY-Y1 antag: 4; NPY Y2 blocker: 7; NPY-Y1 PAM-ag: 8; NPY-Y2 PAM-ag: -8; EP2 mod: 22

Results for CCC(=O)Nc1nonc1-c1nc2ccccc2n1CCC(C)C ?
EP2 antag: 11; NPY-Y1 antag: 9; NPY Y2 blocker: 13; NPY-Y1 PAM-ag: -19; NPY-Y2 PAM-ag: -14; EP2 mod: 41

How did CN1CCN(c2ccc(S(=O)(=O)N3CCCCC3)cc2NC(=O)c2ccc(C#N)cc2)CC1 do in these assays?
EP2 antag: 7; NPY-Y1 antag: 4; NPY Y2 blocker: 0; NPY-Y1 PAM-ag: -3; NPY-Y2 PAM-ag: -2; EP2 mod: 12

What do the screens show for `COc1ccccc1C1(O)CCN(CC(O)c2ccc3c(c2)CCCC3)CC1` (stereo not drawn)?
EP2 antag: 10; EP2 mod: -89

What do the screens show for `Brc1ccc(N/N=C(/N=Nc2nn[nH]n2)c2ccccc2)cc1`?
EP2 antag: 1; NPY-Y1 antag: -17; NPY-Y1 PAM-ag: 64*; NPY-Y2 PAM-ag: 53*; EP2 mod: -31

How did Cc1cccc2c1Sc1ccccc1CC2=O do in these assays?
EP2 antag: 15; NPY-Y1 antag: 0; NPY Y2 blocker: 4; NPY-Y1 PAM-ag: -1; NPY-Y2 PAM-ag: -5; EP2 mod: 64*

Results for Cn1cc([N+](=O)[O-])c(C(=O)Nc2nc(-c3ccc(Cl)cc3)cs2)n1 ?
EP2 antag: 75*; NPY-Y1 antag: -6; NPY Y2 blocker: -2; NPY-Y1 PAM-ag: -15; NPY-Y2 PAM-ag: 6; EP2 mod: -42

What do the screens show for `Cc1ccc(C(=O)Nc2ccccc2-c2ccccc2)cc1S(=O)(=O)Nc1cccc(C)c1C`?
EP2 antag: 10; NPY-Y1 antag: 4; NPY Y2 blocker: 15; NPY-Y1 PAM-ag: -4; NPY-Y2 PAM-ag: -25; EP2 mod: 32

What do the screens show for `CC1=CC(C)(C)N(C(=O)CSc2nnc(N)s2)c2c(C)cc(C)cc21`?
EP2 antag: 2; NPY-Y1 antag: 7; NPY Y2 blocker: 2; NPY-Y1 PAM-ag: 70*; NPY-Y2 PAM-ag: 24; EP2 mod: 45

Results for CC1(C)CC(=O)C2=C(C1)OC(N)=C(C#N)C2c1cn(-c2ccccc2)nc1-c1ccc(F)cc1 (stereo not drawn) ?
EP2 antag: 14; NPY-Y1 antag: -1; NPY Y2 blocker: 3; NPY-Y1 PAM-ag: 68*; NPY-Y2 PAM-ag: 65*; EP2 mod: 6

Results for CCc1ccc(-c2nc(CN3CCC(C(=O)N4CCN(c5ccccc5)CC4)CC3)c(C)o2)cc1 ?
EP2 antag: 5; NPY-Y1 antag: 47*; NPY Y2 blocker: 31*; NPY-Y1 PAM-ag: -75; NPY-Y2 PAM-ag: -28; EP2 mod: -8

Results for COc1cccc(NC(=O)c2ccccc2-c2nc(-c3cccc(C)c3)no2)c1 ?
EP2 antag: 9; NPY-Y1 antag: 37*; NPY Y2 blocker: 23*; NPY-Y1 PAM-ag: -108; NPY-Y2 PAM-ag: -33; EP2 mod: 28

Results for CN1CCN(C(c2ccccc2)c2nnnn2Cc2cccs2)CC1 (stereo not drawn) ?
EP2 antag: 4; EP2 mod: 3

Results for O=C(CN1C(=O)c2cccc3cccc1c23)Nc1ccccc1C(=O)NC1CCCCC1 ?
EP2 antag: 10; EP2 mod: 76*

What do the screens show for `CCOc1ccccc1C(=O)N1CCN(c2cccc(Cl)c2)CC1`?
EP2 antag: 7; NPY-Y1 antag: 30*; NPY Y2 blocker: 17*; NPY-Y1 PAM-ag: -17; NPY-Y2 PAM-ag: -14; EP2 mod: -13

How did Nc1nc(/C=C/c2c[nH]c3ccccc23)nc(-c2ccccc2O)n1 do in these assays?
EP2 antag: 91*; EP2 mod: -117

How did CC(=O)c1sc(NC(=O)c2ccc(Cn3cc(Br)cn3)o2)nc1C do in these assays?
EP2 antag: 26; NPY-Y1 antag: -13; NPY Y2 blocker: -6; NPY-Y1 PAM-ag: 46*; NPY-Y2 PAM-ag: 48*; EP2 mod: 15

How did O=S(=O)(c1ccc(F)cc1)N1CC2CCCN2c2ccc(C(F)(F)F)cc21 (stereo not drawn) do in these assays?
EP2 antag: 5; NPY-Y1 antag: -7; NPY Y2 blocker: -2; NPY-Y1 PAM-ag: 64*; NPY-Y2 PAM-ag: 44*; EP2 mod: 15
